Among the data in ChEMBL document CHEMBL1126047, “Novel non-nucleoside inhibitors of HIV-1 reverse transcriptase. 2. Tricyclic pyridobenzoxazepinones and dibenzoxazepinones” (J Med Chem, 1992) are inhibition and IC50 values, retold here.

Assay [1] has as its target Human immunodeficiency virus type 1 reverse transcriptase (Human immunodeficiency virus 1) (UniProt Q72547). Description: Inhibition of HIV-1 reverse transcriptase at a concentration of 1 uM. Summed up: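 Recombinant p66/p51 heterodimer RT (>95% homogeneous) at 0.5 nM, with poly(rC):oligo(dG) 0.8 µg/mL and 500 nM [3H]dGTP. Compound in DMSO, diluted in buffer; enzyme-started, 1 h at room temperature. TCA/pyrophosphate-precipitated product filtered and counted; inhibition versus no-compound reactions.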

The target in assay [2] is Human immunodeficiency virus type 1 reverse transcriptase (Human immunodeficiency virus 1, UniProt Q72547). The experiment in a line: In vitro inhibitory activity against HIV-1 reverse transcriptase.
In another assay the test system is T-cell. The experiment in a line: In vitro inhibitory activity against HIV-1(IIIB) replication in human T-cells (c8166). The assay is classed as functional, cell-based. Summed up: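 CD4+ human T-cell line c8166 infected with HIV-1 IIIB. Syncytia formation scored, with IC50 taken as the concentration giving a 50% reduction in centers of syncytia.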

For `O=C1c2ccccc2Oc2ccccc2N1O`, the inhibition in assay [1] stood at 15%. In assay [1], `CCN1C(=O)c2cccnc2Oc2cccc([N+](=O)[O-])c21` registered an inhibition of 58%. In addition, the IC50 in assay [2] was 0.343 µM. In turn, `Cc1ccc2c(c1)Oc1ccc(C#N)cc1C(=O)N2C` had an inhibition in assay [1] of 69%. In addition, the IC50 in assay [2] stood at 0.28 µM. For `CN1C(=O)c2ccccc2Oc2nc(Cl)ccc21`, the inhibition in assay [1] is 21%. In assay [1], `C=CCN1C(=O)c2ccccc2Oc2ccccc21` had an inhibition of 58%. The molecule also had a half-inhibitory concentration (IC50) in assay [2] of 0.465 µM. With `CCCN1C(=O)c2ccccc2S(=O)(=O)c2ccccc21`, in assay [1], the inhibition came out at 31%.

In turn, `Cc1ccc2c(c1)Oc1ccc(O)cc1C(=O)N2C` returned an inhibition in assay [1] of 58%. In assay [2], this molecule displayed an IC50 of 0.64 µM. In the case of `Cc1cc(C)c2c(c1)Oc1ccccc1C(=O)N2C`, the values for the IC50 (with T-cell; in assay [2]) were 0.038 µM and 0.057 µM, respectively. Further, the inhibition in assay [1] is 86%.

`CCCN1C(=O)c2cc(N)ccc2Oc2cccc(C)c21` returned an inhibition in assay [1] of 70%. In addition, the IC50 in assay [2] came out at 0.26 µM. With `Cc1ccc2c(c1)Oc1ncccc1C(=O)N2`, in assay [1], the inhibition came to 5%.

With `CN1C(=O)c2ccccc2Oc2cc(N)ccc21`, the inhibition in assay [1] turned out to be 20%. Molecule `CON1C(=O)c2ccccc2Oc2ccccc21` showed an inhibition in assay [1] of 36%. For the molecule `CCN1C(=O)c2cccnc2Oc2cc(C)cc([N+](=O)[O-])c21`, the inhibition in assay [1] amounted to 85%. Also, in assay [2], the midpoint of inhibition, the IC50, lay at 0.031 µM. In turn, `CC(C)N1C(=O)c2ccccc2Oc2ccccc21` had an inhibition in assay [1] of 73%. This molecule returned an IC50 in assay [2] of 0.34 µM.

On to `COC(=O)c1cc(C)cc2c1N(C)C(=O)c1cccnc1O2`, for which, in assay [1], the inhibition turned out to be 95%. For the same molecule, the IC50 in assay [2] was 0.022 µM. Consider `CCCN1C(=O)c2cc(N)ccc2Oc2cc(C)ccc21`, for which the inhibition in assay [1] was determined as 84%. The molecule also registered a 50% inhibitory concentration (IC50) in assay [2] of 0.13 µM. The molecule `O=C1Nc2ccccc2Oc2ccccc21` gave an inhibition in assay [1] of 30%. On to `CCCN1C(=O)c2cc(N)ccc2Oc2ccc(C)cc21`, for which, in assay [1], the inhibition worked out at 53%. As for `CCN1C(=O)c2cc(N)cnc2Oc2cc(C)c(C)cc21`, in assay [1], the inhibition amounted to 83%. This molecule also registered an IC50 in assay [2] of 0.071 µM.

As for `Cc1cc2c(c(C(=O)O)c1)N(C)C(=O)c1cccnc1O2`, in assay [1], the inhibition is 0%. `CN1C(=O)c2cc(C#N)ccc2Oc2ccccc21` yielded an inhibition in assay [1] of 12%. In the case of `CN1C(=O)c2ccccc2Oc2ccccc21`, in assay [1], the inhibition is 20%. In turn, `Cc1cc(N)c2c(c1)Oc1ncccc1C(=O)N2C` registered an inhibition in assay [1] of 53%. The molecule further came in with an IC50 in assay [2] of 1 µM.

Take `Cc1cc2c(cc1C)N(C(C)C)C(=O)c1cc(N)cnc1O2`: in assay [1], the inhibition came to 89%. This molecule yielded an IC50 in assay [2] of 0.045 µM. Regarding `CCN1C(=O)c2cccnc2Oc2cc(C)cc(C#N)c21`, in assay [1], the inhibition was determined as 96%. In assay [2], this molecule came in with a half-maximal inhibitory concentration (IC50) of 0.019 µM.

Turning to `CC(C)CN1C(=O)c2ccccc2Oc2ncccc21`, the inhibition in assay [1] was determined as 29%. On the same count and under the same terms, with `CN1C(=O)c2cccnc2Oc2ccccc21` the figure was 23%.

`CCCN1C(=O)c2cc(N)ccc2Oc2cc(C)c(C)cc21`: the inhibition in assay [1] came to 87%. The midpoint of inhibition in assay [2], the IC50, lay at 0.165 µM. On to `COC(=N)c1cc(C)cc2c1N(C)C(=O)c1cccnc1O2`, for which, in assay [1], the inhibition was found to be 0%. For `C=CCN1C(=O)c2cccnc2Oc2ccccc21`, the inhibition in assay [1] worked out at 40%. Turning to `CCN1C(=O)c2cccnc2Oc2cc(C)cc(C)c21`, the inhibition in assay [1] amounted to 92%. Besides, half-maximal inhibition in assay [2] (IC50) was put at 0.029 µM.

In the case of `Cc1ccc2c(c1)Oc1ncccc1C(=O)N2C`, the inhibition in assay [1] was 43%. In the case of `Cc1cc(C)c2c(c1)Oc1ncc(N)cc1C(=O)N2C`, the results for the IC50 (in the assay with T-cell; in assay [2]) were 0.115 µM and 0.046 µM, respectively. Besides, the inhibition in assay [1] is 92%.

`CN1C(=O)c2cccnc2Oc2cc([N+](=O)[O-])ccc21` gave an inhibition in assay [1] of 0%. In turn, `Cc1cc(CO)c2c(c1)Oc1ncccc1C(=O)N2C` registered an inhibition in assay [1] of 39%. With `Cc1cc2c(c([N+](=O)[O-])c1)N(C)C(=O)c1cccnc1O2`, in assay [1], the inhibition came to 85%. In assay [2], this molecule registered an IC50 of 0.023 µM.

As for `CN1C(=O)c2cccnc2Oc2cccc(C#N)c21`, the inhibition in assay [1] came to 29%.

In assay [1], `CN1C(=O)c2cccnc2Oc2cc(F)ccc21` registered an inhibition of 3%. Molecule `Cc1ccc2c(c1)Oc1ncc([N+](=O)[O-])cc1C(=O)N2C` gave an inhibition in assay [1] of 0%. Same read-out and setting: with `CCCN1C(=O)c2cccnc2Oc2ccccc21` the figure was 31%. Turning to `CCCN1C(=S)c2ccccc2Oc2ccccc21`, the inhibition in assay [1] was found to be 46%. 2.2 µM corresponded to half-maximal inhibition in assay [2] (IC50). `CN1C(=O)c2cc(CN)ccc2Oc2ccccc21`: the inhibition in assay [1] came out at 0%. In the case of `Cc1cc(C)c2c(c1)Oc1ccc(O)cc1C(=O)N2C`, the values for the IC50 (in the assay with T-cell; in assay [2]) were 0.088 µM and 0.063 µM, respectively. This molecule also gave an inhibition in assay [1] of 80%. Turning to `Cc1ccc2c(c1)Oc1ccc(N)cc1C(=O)N2C`, the inhibition in assay [1] amounted to 96%. The same molecule registered a 50% inhibitory concentration (IC50) in assay [2] of 0.03 µM. Consider `CCN1Cc2ccccc2Oc2ccccc21`, for which the inhibition in assay [1] was determined as 12%. In the case of `CCCN1C(=O)c2cc(N)ccc2Oc2ccc(C)c(C)c21`, the inhibition in assay [1] worked out at 63%. This molecule also returned an IC50 in assay [2] of 0.67 µM. `Cc1cccc2c1N(C)C(=O)c1ccccc1O2`: the inhibition in assay [1] stood at 36%. In assay [1], `Cc1cc(C)c2c(n1)Oc1ccccc1C(=O)N2C` yielded an inhibition of 25%. In assay [1], `CCN1C(=O)c2cc([N+](=O)[O-])ccc2Oc2ccccc21` showed an inhibition of 23%. `CCN1C(=O)c2cc(N)ccc2Oc2cccc(C)c21`: the inhibition in assay [1] amounted to 90%. This molecule came in with an IC50 in assay [2] of 0.06 µM. For `CCN1C(=O)c2cc(N)ccc2Oc2ccccc21` the same measures were 82% and 0.145 µM.

For `CN1C(=O)c2ccc(N)cc2Oc2ccccc21`, the inhibition in assay [1] is 19%. Molecule `CSCCN1C(=O)c2ccccc2Oc2nc(Cl)ccc21` displayed an inhibition in assay [1] of 79%. In assay [2], this molecule came in with an IC50 of 0.072 µM. In assay [1], `CCN1C(=O)c2ccccc2Oc2ccccc21` displayed an inhibition of 54%. In addition, half-maximal inhibition in assay [2] (IC50) was put at 0.56 µM. For `CCCN1C(=O)c2ccccc2Sc2ccccc21` the same measures were 77% and 0.4 µM. Take `Cc1ccc2c(c1)Oc1ncc(N)cc1C(=O)N2C`: in assay [1], the inhibition worked out at 57%. Moreover, the IC50 in assay [2] is 0.25 µM. Consider `CCN1C(=O)c2ccccc2Oc2nc(Cl)ccc21`, for which, in assay [1], the inhibition came out at 35%.

On to `CCN1C(=O)c2cc(N)cnc2Oc2cc(C)cc(C)c21`, for which the IC50 with T-cell worked out at 0.054 µM; in assay [2] it was 0.027 µM. In assay [1], this molecule had an inhibition of 93%. As to `COc1ccc2c(c1)Oc1ncccc1C(=O)N2C`, in assay [1], the inhibition amounted to 24%. Same read-out and setting: the same measure for `CN1C(=O)c2cccnc2Oc2cc(O)ccc21`: 14%.

On to `CCN1C(=O)c2cccnc2Oc2cc(C)cc(N)c21`, for which the inhibition in assay [1] turned out to be 73%. This molecule also came in with an IC50 in assay [2] of 0.132 µM. `Cc1cc2c(c(C(N)=O)c1)N(C)C(=O)c1cccnc1O2` had an inhibition in assay [1] of 31%.

As for `Cc1cc(C)c2c(c1)Oc1ccc(C#N)cc1C(=O)N2C`, the IC50 with T-cell was determined as 0.031 µM; in assay [2], 0.05 µM. Besides, the inhibition in assay [1] stood at 77%. In turn, `Cc1cc(C)c2c(c1)Oc1ccc(N)cc1C(=O)N2C` had an inhibition in assay [1] of 95%. Further, in assay [2], the IC50 came out at 0.02 µM.

With `CCCN1C(=O)c2ccccc2[S+]([O-])c2ccccc21` (configuration not stated), the inhibition in assay [1] came to 20%. `CN1C(=O)c2cc(N)ccc2Oc2ccccc21` came in with an inhibition in assay [1] of 73%. The IC50 in assay [2] is 0.18 µM. `CN1C(=O)c2ccccc2Oc2ncccc21`: the inhibition in assay [1] was found to be 2%.

`CCN1C(=O)c2cc(N)ccc2Oc2cc(C)cc(C)c21` yielded an inhibition in assay [1] of 95%. Also, half-maximal inhibition in assay [2] (IC50) was put at 0.043 µM. As for `CCN1C(=O)c2cccnc2Oc2cccc(N)c21`, the inhibition in assay [1] turned out to be 33%. Regarding `Cc1cccc2c1NC(=O)c1cc(N)ccc1O2`, the inhibition in assay [1] was determined as 31%. For the molecule `CN1C(=O)c2cccnc2Oc2cc(N)ccc21`, the inhibition in assay [1] is 0%. Regarding `Cc1cc2c(cc1C)N(C)C(=O)c1cc(N)cnc1O2`, the inhibition in assay [1] turned out to be 72%. In addition, in assay [2], the IC50 was found to be 0.322 µM. In assay [1], `CCN1C(=O)c2cc(N)ccc2Oc2ccc(C)cc21` displayed an inhibition of 76%. The IC50 in assay [2] was found to be 0.24 µM. Take `CNc1ccc2c(c1)C(=O)N(C)c1ccccc1O2`: the inhibition in assay [1] is 40%.

Turning to `CCCN1C(=O)c2cc(N)ccc2Oc2c(C)cc(C)cc21`, the inhibition in assay [1] came out at 52%. The molecule also returned an IC50 in assay [2] of 0.9 µM.

As for `CCCN1C(=O)c2cccnc2Oc2ncccc21`, the inhibition in assay [1] is 5%. On the same count and under the same terms, with `CN(C)c1ccc2c(c1)Oc1ncccc1C(=O)N2C` the figure was 34%. In turn, `CCCN1C(=O)c2ccccc2Oc2ccccc21` registered an inhibition in assay [1] of 72%. In addition, the half-inhibitory concentration (IC50) in assay [2] came to 0.375 µM. As to `Cc1cc(C#N)c2c(c1)Oc1ncccc1C(=O)N2C`, the inhibition in assay [1] was determined as 88%. The IC50 in assay [2] turned out to be 0.055 µM. In turn, `CCN1C(=O)c2cccnc2Oc2ccccc21` showed an inhibition in assay [1] of 25%.

Regarding `Cc1ccc2c(c1)Oc1ccccc1C(=O)N2C`, the inhibition in assay [1] is 66%. In assay [2], this molecule came in with an IC50 of 0.6 µM.

Turning to `Cc1cc2c(c(S(C)(=O)=O)c1)N(C)C(=O)c1cccnc1O2`, in assay [1], the inhibition stood at 27%.

Molecule `CCN1C(=S)c2cccnc2Oc2cc(C)cc(C)c21` returned an inhibition in assay [1] of 82%. The same molecule registered an IC50 in assay [2] of 0.09 µM.

`CCCN1C(=O)c2ccccc2Oc2nc(Cl)ccc21` came in with an inhibition in assay [1] of 68%. Besides, the midpoint of inhibition in assay [2], the IC50, lay at 0.21 µM.

In the case of `Cc1cc(C)c2c(c1)Oc1ccccc1C(=O)N2`, the inhibition in assay [1] came to 39%.
